{"source": "paper PMC6658111", "about": "(Journal of molecular biology, 2018)", "molecules": {"B1": {"name": "MBP-dEAG_(long) (wild-type Drosophila EAG CaMKII-binding fragment, residues 768 to 820, fused to maltose-binding protein) (domain or fragment, UniProt Q02280 768-820, looked up)", "chain": "{MBP}-VFPKAPKLQASQATLARQDTIDEGGEVDSSPPSRDSRVVIEGAAVSSATVGPS", "modifications": "reading uncertain"}, "B2": {"name": "MBP-dEAG_(long) L782A (domain or fragment, Drosophila, UniProt Q02280 768-820, looked up)", "chain": "VFPKAPKLQASQATAARQDTIDEGGEVDSSPPSRDSRVVIEGAAVSSATVGPS"}, "B3": {"name": "MBP-dEAG_(long) Q785A (domain or fragment, Drosophila, UniProt Q02280 768-820, looked up)", "chain": "B2 chain with A15L, Q18A"}, "B4": {"name": "MBP-dEAG_(long) I788A (domain or fragment, Drosophila, UniProt Q02280 768-820, looked up)", "chain": "B2 chain with A15L, I21A"}, "B5": {"name": "MBP-dEAG_(long) E793A (domain or fragment, Drosophila, UniProt Q02280 768-820, looked up)", "chain": "B2 chain with A15L, E26A"}, "B6": {"name": "MBP-dEAG_(long) R784A (domain or fragment, Drosophila, UniProt Q02280 768-820, looked up)", "chain": "B2 chain with A15L, R17A"}, "B7": {"name": "MBP-dEAG_(long) D789A (domain or fragment, Drosophila, UniProt Q02280 768-820, looked up)", "chain": "B2 chain with A15L, D22A"}, "B8": {"name": "MBP-dEAG_(long) E790A (domain or fragment, Drosophila, UniProt Q02280 768-820, looked up)", "chain": "B2 chain with A15L, E23A"}, "B9": {"name": "phosphorylated dEAG_(long) channel fragment (dEAG_(long)^P), MBP removed (domain or fragment, Drosophila, UniProt Q02280 768-820, looked up)", "chain": "VFPKAPKLQASQATLARQD[pT]IDEGGEVDSSPPSRDSRVVIEGAAVSSATVGPS", "modifications": "also: phosphothreonine at T787"}}, "key": {"[1]": {"tested_on": "wild type CaMKII kinase domain (residues 1–283)", "format": "binding", "details": "ITC; for −TΔS: 25 °C, pH 7.5, Mg2+-AMPPNP, mean and standard deviation of the mean"}, "[2]": {"tested_on": "CaMKII^D136N kinase domain (residues 1–283)", "format": "binding", "details": "ITC, 25 °C, pH 7.5, Mg2+-AMPPNP, mean and standard deviation of the mean, n=4"}, "[3]": {"tested_on": "wild type CaMKII kinase domain", "parameters": "species or system Drosophila", "details": "LC-HRMS of final ITC mixture, Mg2+-AMPCP", "in_short": "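Sample is the end-point mixture of isothermal titration calorimetry at 25 °C. MBP-dEAG channel fragment was titrated into a cell holding the Drosophila CaMKII kinase domain (residues 1–283, E. coli-expressed, wild type or D136N), with one 2 μl injection then 27 × 10 μl. Partners were first co-dialysed against 25 mM HEPES pH 7.5, 150 mM KCl, 0.5 mM TCEP, then with 1 mM MgCl₂ + 250 μM nucleotide. Final composition was 5 mM MgCl₂ and 1 mM nucleotide.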"}, "[4]": {"tested_on": "CaMKII^K43M,D136N kinase domain", "assay": "Isothermal titration calorimetry with K43M/D136N CaMKII kinase domain", "format": "binding, Drosophila", "details": "ITC, 25 °C, pH 7.5, Mg2+-AMPPNP, mean and standard deviation of the mean, n=3"}, "T787A dEAG channel": {"tested_on": "T787A dEAG channel", "sequence (Q02280 whole entry T787A)": "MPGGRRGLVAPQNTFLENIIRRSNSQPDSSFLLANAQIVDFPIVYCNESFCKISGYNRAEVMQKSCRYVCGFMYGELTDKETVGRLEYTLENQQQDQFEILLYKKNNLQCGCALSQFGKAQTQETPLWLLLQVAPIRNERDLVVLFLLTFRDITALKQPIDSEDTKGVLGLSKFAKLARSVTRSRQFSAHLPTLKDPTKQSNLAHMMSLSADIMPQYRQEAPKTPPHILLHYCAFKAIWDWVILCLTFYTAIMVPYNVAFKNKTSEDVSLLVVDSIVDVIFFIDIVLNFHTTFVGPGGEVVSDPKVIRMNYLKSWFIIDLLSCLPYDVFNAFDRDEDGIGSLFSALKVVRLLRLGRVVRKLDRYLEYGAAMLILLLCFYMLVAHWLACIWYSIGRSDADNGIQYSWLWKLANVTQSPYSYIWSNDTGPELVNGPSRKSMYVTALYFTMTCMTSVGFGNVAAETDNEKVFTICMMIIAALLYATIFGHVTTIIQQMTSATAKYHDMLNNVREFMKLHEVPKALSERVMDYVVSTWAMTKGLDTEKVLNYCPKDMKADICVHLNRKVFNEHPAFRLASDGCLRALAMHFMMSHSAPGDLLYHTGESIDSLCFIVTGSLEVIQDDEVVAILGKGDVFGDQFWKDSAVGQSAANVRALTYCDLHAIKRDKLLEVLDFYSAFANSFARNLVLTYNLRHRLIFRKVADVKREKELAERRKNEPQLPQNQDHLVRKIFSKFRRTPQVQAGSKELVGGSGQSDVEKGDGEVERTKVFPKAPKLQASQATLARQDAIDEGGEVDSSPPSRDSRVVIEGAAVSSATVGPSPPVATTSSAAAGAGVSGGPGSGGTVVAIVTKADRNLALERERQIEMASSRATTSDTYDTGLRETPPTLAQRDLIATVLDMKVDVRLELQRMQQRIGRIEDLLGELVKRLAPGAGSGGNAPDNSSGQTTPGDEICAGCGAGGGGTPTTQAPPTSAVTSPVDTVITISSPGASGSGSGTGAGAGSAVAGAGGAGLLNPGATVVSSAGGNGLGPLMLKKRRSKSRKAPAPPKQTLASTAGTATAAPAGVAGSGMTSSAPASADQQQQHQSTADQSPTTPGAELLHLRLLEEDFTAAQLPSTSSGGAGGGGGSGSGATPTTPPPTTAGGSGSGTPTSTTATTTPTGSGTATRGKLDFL", "assay": "Two-electrode voltage clamp in oocytes, T787A dEAG channel", "format": "cell-based, Drosophila", "details": "Xenopus laevis oocytes, n=7–10"}, "wild type dEAG channel": {"tested_on": "wild type dEAG channel", "assay": "Two-electrode voltage clamp in oocytes, wild type dEAG channel", "format": "cell-based, Drosophila", "details": "Xenopus laevis oocytes, co-expression with inactive kinase (K43M/D136N); n=6–8", "in_short": "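Xenopus oocytes were defolliculated with 75 µg/ml Liberase for 40–60 min in Ca²⁺-free ND96. Stage V–VI cells were injected with premixed channel and kinase cRNA, then kept 1–5 d at 16 °C in storage solution containing gentamycin. Currents were recorded by standard two-microelectrode voltage clamp under continuous perfusion with 96 mM NaCl, 2 mM KCl, 0.3 mM CaCl₂, 1 mM MgCl₂, 5 mM HEPES, pH 7.4.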"}, "[5]": {"molecular_target": "T1, wild type CaMKII kinase domain (residues 1–283) (Drosophila, UniProt Q00168 1-283)", "T1 sequence (Q00168 1-283)": "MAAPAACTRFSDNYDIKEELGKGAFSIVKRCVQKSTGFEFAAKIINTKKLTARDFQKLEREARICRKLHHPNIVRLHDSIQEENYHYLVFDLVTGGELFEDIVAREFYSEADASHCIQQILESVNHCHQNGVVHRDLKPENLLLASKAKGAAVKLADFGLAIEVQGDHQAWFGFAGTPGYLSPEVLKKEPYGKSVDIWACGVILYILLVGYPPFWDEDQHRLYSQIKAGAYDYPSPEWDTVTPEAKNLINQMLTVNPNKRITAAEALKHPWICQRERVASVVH", "assay": "ITC"}, "[6]": {"molecular_target": "T1, wild type CaMKII kinase domain …", "assay": "ITC", "remark": "listed apart in the source"}, "[7]": {"molecular_target": "T2, CaMKII kinase domain D136N mutant (residues 1–283) (Drosophila, UniProt Q00168 1-283, D136N)", "T2 sequence (Q00168 1-283 D136N)": "as the sequence (Q00168 1-283) above, with D136N counted along it", "assay": "crystal structure"}, "[8]": {"molecular_target": "T2, CaMKII kinase domain D136N mutant …", "assay": "ITC"}, "[9]": {"molecular_target": "CaMKII kinase domain K43M/D136N mutant (Drosophila, UniProt Q00168 1-283, K43M | D136N)", "sequence (Q00168 1-283 K43M/D136N)": "as the sequence (Q00168 1-283) above, with K43M, D136N counted along it", "assay": "ITC"}, "[10]": {"molecular_target": "T2, CaMKII kinase domain D136N mutant …", "assay": "ITC", "remark": "listed apart in the source"}, "[11]": {"molecular_target": "T1, wild type CaMKII kinase domain …", "assay": "ITC", "remark": "listed apart in the source"}, "[12]": {"details": "dEAGlong, individually fitted, n=4 (WT), n=3 (R784A, D789A)"}}, "note": "Positions count from the first letter of the chain named. Names and notes keep the numbering of the source. Values joined by “and” are separate entries in the source; they are usually repeats but may differ in a detail not shown here. Equal entries are not always repeated. Where two headings read alike, the source gives them in different places. Non-standard residues stand in square brackets, D forms with d. No end group written: not given here. pT = C[C@@H](OP(=O)(O)O)[C@H](N)C(=O)O; MBP = not defined here", "data": [{"molecule": "EAGlong^D789A: alanine mutant D789A of MBP-dEAGlong ({MBP}-VFPKAPKLQASQATLARQDTIAEGGEVDSSPPSRDSRVVIEGAAVSSATVGPS; reading uncertain)", "values": [{"measurement": "−TΔS", "setting": "[1]; [12]", "value": "5.7 ± 2.3", "unit": "kcal/mol"}]}, {"molecule": "EAGlong^R784A: alanine mutant R784A of MBP-dEAGlong ({MBP}-VFPKAPKLQASQATLAAQDTIDEGGEVDSSPPSRDSRVVIEGAAVSSATVGPS; reading uncertain)", "values": [{"measurement": "−TΔS", "setting": "[1]; [12]", "value": "4.4 ± 4.7", "unit": "kcal/mol"}]}, {"molecule": "EAGshort: dEAG residues 768 to 795 with mutations S778N and T781K, fused to maltose-binding protein ({MBP}-VFPKAPKLQANQAKLARQDTIDEGGEVD; reading uncertain; also: N-terminal His6, state not given here)", "values": [{"measurement": "−TΔS", "setting": "[2]", "value": "5.3 ± 3.8", "unit": "kcal/mol"}, {"measurement": "phosphorylation state of fragment at end of ITC", "setting": "[3]", "value": "dephosphorylated during the titration"}, {"measurement": "−TΔS", "setting": "[4]", "value": "8.7 ± 0.1", "unit": "kcal/mol"}, {"measurement": "−TΔS", "setting": "[1]; dEAGshort, wild type kinase, n=3", "value": "11.4 ± 0.9", "unit": "kcal/mol"}]}, {"molecule": "dEAGlong^P: phosphorylated dEAGlong channel fragment used in crystal structure (VFPKAPKLQASQATLARQD[pT]IDEGGEVDSSPPSRDSRVVIEGAAVSSATVGPS; also: phosphothreonine at T787)", "values": [{"measurement": "affinity relative to typical kinase-substrate (KD ~200 μM)", "setting": "[1]; fold tighter than expected for a kinase-substrate, typical KD from ref 27", "value": "approximately 200 fold"}]}, {"molecule": "inactive Drosophila kinase: full-length Drosophila CaMKII with two point mutations (K43M/D136N) in the active site", "values": [{"measurement": "effect of co-expressed kinase on channel activity", "setting": "T787A dEAG channel", "value": "loss of measurable currents"}, {"measurement": "reduction of channel current", "setting": "wild type dEAG channel", "value": "more than 10 fold"}]}, {"molecule": "B1", "values": [{"measurement": "Kd", "setting": "[5]", "value": 674, "unit": "nM"}, {"measurement": "dH", "setting": "[5]", "value": -17.3, "unit": "kcal/mol"}, {"measurement": "stoichiometry N", "setting": "[5]", "value": 0.96}, {"measurement": "Kd", "setting": "[6]", "value": 1000, "unit": "nM"}, {"measurement": "dH", "setting": "[6]", "value": -7.3, "unit": "kcal/mol"}, {"measurement": "stoichiometry N", "setting": "[6]", "value": 0.94}]}, {"molecule": "B2", "values": [{"measurement": "Kd", "setting": "[5]", "value": 24600, "unit": "nM"}, {"measurement": "dH", "setting": "[5]", "value": -3.75, "unit": "kcal/mol"}, {"measurement": "stoichiometry N", "setting": "[5]", "value": "1.28 and 0.645"}]}, {"molecule": "B3", "values": [{"measurement": "Kd", "setting": "[5]", "value": 12600, "unit": "nM"}, {"measurement": "dH", "setting": "[5]", "value": -18.5, "unit": "kcal/mol"}, {"measurement": "stoichiometry N", "setting": "[5]", "value": "0.747 and 0.664"}]}, {"molecule": "B4", "values": [{"measurement": "Kd", "setting": "[5]", "value": 80300, "unit": "nM"}, {"measurement": "dH", "setting": "[5]", "value": -10.5, "unit": "kcal/mol"}, {"measurement": "stoichiometry N", "setting": "[5]", "value": "0.667 and 1.09"}]}, {"molecule": "B5", "values": [{"measurement": "Kd", "setting": "[5]", "value": 1680, "unit": "nM"}, {"measurement": "dH", "setting": "[5]", "value": -16.7, "unit": "kcal/mol"}, {"measurement": "stoichiometry N", "setting": "[5]", "value": 0.978}]}, {"molecule": "B6", "values": [{"measurement": "Kd", "setting": "[5]", "value": 47000, "unit": "nM"}, {"measurement": "dH", "setting": "[5]", "value": -10.3, "unit": "kcal/mol"}, {"measurement": "stoichiometry N", "setting": "[5]", "value": 0.85}]}, {"molecule": "B7", "values": [{"measurement": "Kd", "setting": "[5]", "value": 7300, "unit": "nM"}, {"measurement": "dH", "setting": "[5]", "value": -12.7, "unit": "kcal/mol"}, {"measurement": "stoichiometry N", "setting": "[5]", "value": 1.02}]}, {"molecule": "B8", "values": [{"measurement": "Kd", "setting": "[5]", "value": 2430, "unit": "nM"}, {"measurement": "dH", "setting": "[5]", "value": -15.7, "unit": "kcal/mol"}, {"measurement": "stoichiometry N", "setting": "[5]", "value": 1.06}]}, {"molecule": "B9", "values": [{"measurement": "binding result", "setting": "[7]", "value": "binds"}]}, {"molecule": "VFPKAPKLQANQAKLARQDTIDEGGEVD (domain or fragment, UniProt Q02280 768-795, looked up)", "values": [{"measurement": "Kd", "setting": "[8]", "value": 216, "unit": "nM"}, {"measurement": "dH", "setting": "[8]", "value": -16.3, "unit": "kcal/mol"}, {"measurement": "stoichiometry N", "setting": "[8]", "value": 0.83}, {"measurement": "Kd", "setting": "[9]", "value": 173, "unit": "nM"}, {"measurement": "dH", "setting": "[9]", "value": -18, "unit": "kcal/mol"}, {"measurement": "stoichiometry N", "setting": "[9]", "value": 0.79}, {"measurement": "Kd", "setting": "[10]", "value": 197, "unit": "nM"}, {"measurement": "dH", "setting": "[10]", "value": -14.5, "unit": "kcal/mol"}, {"measurement": "stoichiometry N", "setting": "[10]", "value": 0.81}, {"measurement": "Kd", "setting": "[11]", "value": 94, "unit": "nM"}, {"measurement": "dH", "setting": "[11]", "value": -21, "unit": "kcal/mol"}, {"measurement": "stoichiometry N", "setting": "[11]", "value": 0.86}]}, {"molecule": "{MBP}-VFPKAPKLQANQAKLARQD[pT]IDEGGEVD (domain or fragment, Drosophila, UniProt Q02280 768-795, looked up, reading uncertain)", "note": "[MBP-dEAG_(short)^P (phosphorylated dEAG_(short), phosphorylated at T787)]", "values": [{"measurement": "Kd", "setting": "[8]", "value": 0.475, "unit": "nM"}, {"measurement": "dH", "setting": "[8]", "value": -8.9, "unit": "kcal/mol"}, {"measurement": "stoichiometry N", "setting": "[8]", "value": 1.07}]}]}
